ChEMBL document CHEMBL1145212, “Fluorinated diaryl sulfides as serotonin transporter ligands: synthesis, structure-activity relationship study, and in vivo evaluation of fluorine-18-labeled compounds as PET imaging agents” (J Med Chem, 2005)

Key:
Rattus norvegicus [1] = test: Biodistribution of [18F]AFE in rat frontal cortex at 10 min postinjection in vivo; format: ADME, organism-based
Procedure, shortened: (§1)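 Male Sprague-Dawley rats, three per group, received ~20 µCi of the F-18 radioligand in saline by tail-vein injection. Rats were anesthetized with CO2 and decapitated at 10, 30, 60, 90 or 120 min. Blood and brain regions were weighed and gamma-counted. %ID/g was decay- and tail-residual-corrected against F-18 standards made from the injectate and reported as mean ± SD.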

Rattus norvegicus [2] = test: Biodistribution of [18F]-AFE in rat frontal cortex at 30 min postinjection in vivo; format: ADME, organism-based; settings: 0.5 h
Procedure, shortened: (§2)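 Male Sprague-Dawley rats, three per time point, received the F-18 radioligand in saline (~20 µCi per rat at injection) by tail vein. Under CO2 anesthesia they were decapitated at 10, 30, 60, 90 or 120 min. Blood and dissected brain regions were weighed and gamma counted. Activity was decay-corrected, and injected dose was corrected for tail residual activity. Uptake was expressed as %ID/g versus injectate standards, mean ± SD.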

Rattus norvegicus [3] = test: Biodistribution of [18F]AFE in rat frontal cortex at 60 min postinjection in vivo; format: ADME, organism-based; settings: 1 h; procedure, shortened: as §1
Rattus norvegicus [4] = test: Biodistribution of [18F]AFE in rat frontal cortex at 90 min postinjection in vivo; format: ADME, organism-based; settings: 1.5 h; procedure, shortened: as §1
Rattus norvegicus [5] = test: Biodistribution of [18F]AFE in rat frontal cortex at 120 min postinjection in vivo; format: ADME, organism-based; settings: 2 h; procedure, shortened: as §1
Rattus norvegicus [6] = test: Biodistribution of [18F]AFE in rat blood at 120 min postinjection in vivo; format: ADME, organism-based; settings: 2 h; procedure, shortened: as §1
Rattus norvegicus [7] = test: Biodistribution of [18F]-AFE in rat striatum at 10 min postinjection in vivo; format: ADME, organism-based; procedure, shortened: as §2
Rattus norvegicus [8] = test: Biodistribution of [18F]AFE in rat striatum at 30 min postinjection in vivo; format: ADME, organism-based; settings: 0.5 h; procedure, shortened: as §1
Rattus norvegicus [9] = test: Biodistribution of [18F]-AFE in rat striatum at 90 min postinjection in vivo; format: ADME, organism-based; settings: 1.5 h; procedure, shortened: as §2
Rattus norvegicus [10] = test: Biodistribution of [18F]AFE in rat thalamus at 10 min postinjection in vivo; format: ADME, organism-based; procedure, shortened: as §1
Rattus norvegicus [11] = test: Biodistribution of [18F]AFE in rat thalamus at 30 min postinjection in vivo; format: ADME, organism-based; settings: 0.5 h; procedure, shortened: as §1
Rattus norvegicus [12] = test: Biodistribution of [18F]AFE in rat thalamus at 60 min postinjection in vivo; format: ADME, organism-based; settings: 1 h; procedure, shortened: as §1
Rattus norvegicus [13] = organism: Rattus norvegicus; test: Specific binding of [18F]AFA in striatum of rat pretreated with compound 7e; n=3; format: functional
Rattus norvegicus [14] = organism: Rattus norvegicus; test: Specific binding of [18F]-AFA in thalamus of rat pretreated with compound 7e; n=3; format: functional
Rattus norvegicus [15] = organism: Rattus norvegicus; test: Specific binding of [18F]AFA in hippocampus of rat pretreated with compound 7e; n=3; format: functional
Rattus norvegicus [16] = organism: Rattus norvegicus; test: Specific binding of [18F]AFA in hypothalamus of rat pretreated with compound 7e; n=3; format: functional
Rattus norvegicus [17] = organism: Rattus norvegicus; test: Specific binding of [18F]AFA in frontal cortex of rat pretreated with compound 7e; n=3; format: functional
Rattus norvegicus [18] = test: Biodistribution of [18F]AFE in rat hypothalamus at 120 min postinjection in vivo; format: ADME, organism-based; settings: 2 h; procedure, shortened: as §1
Rattus norvegicus [19] = test: Biodistribution of [18F]AFE in rat blood at 10 min postinjection in vivo; format: ADME, organism-based; procedure, shortened: as §1
Rattus norvegicus [20] = test: Biodistribution of [18F]-AFE in rat blood at 30 min postinjection in vivo; format: ADME, organism-based; settings: 0.5 h; procedure, shortened: as §2
Rattus norvegicus [21] = test: Biodistribution of [18F]AFE in rat blood at 60 min postinjection in vivo; format: ADME, organism-based; settings: 1 h; procedure, shortened: as §1
Rattus norvegicus [22] = test: Biodistribution of [18F]AFE in rat blood at 90 min postinjection in vivo; format: ADME, organism-based; settings: 1.5 h; procedure, shortened: as §1
Rattus norvegicus [23] = test: Biodistribution of [18F]-AFE in rat striatum 60 min postinjection in vivo; format: ADME, organism-based; settings: 1 h; procedure, shortened: as §2
Rattus norvegicus [24] = test: Biodistribution of [18F]-AFE in rat cerebellum at 120 min postinjection in vivo; format: ADME, organism-based; settings: 2 h; procedure, shortened: as §2
Rattus norvegicus [25] = test: Biodistribution of [18F]AFE in rat hippocampus at 10 min postinjection in vivo; format: ADME, organism-based; procedure, shortened: as §1
Rattus norvegicus [26] = test: Biodistribution of [18F]AFE in rat hippocampus at 30 min postinjection in vivo; format: ADME, organism-based; settings: 0.5 h; procedure, shortened: as §1
Rattus norvegicus [27] = test: Biodistribution of [18F]AFE in rat hippocampus at 60 min postinjection in vivo; format: ADME, organism-based; settings: 1 h; procedure, shortened: as §1
Rattus norvegicus [28] = test: Biodistribution of [18F]AFE in rat hippocampus at 90 min postinjection in vivo; format: ADME, organism-based; settings: 1.5 h; procedure, shortened: as §1
Rattus norvegicus [29] = test: Biodistribution of [18F]AFE in rat hippocampus at 120 min postinjection in vivo; format: ADME, organism-based; settings: 2 h; procedure, shortened: as §1
Rattus norvegicus [30] = test: Biodistribution of [18F]AFE in rat hypothalamus at 10 min postinjection in vivo; format: ADME, organism-based; procedure, shortened: as §1
Rattus norvegicus [31] = test: Biodistribution of [18F]AFE in rat hypothalamus at 30 min postinjection in vivo; format: ADME, organism-based; settings: 0.5 h; procedure, shortened: as §1
Rattus norvegicus [32] = test: Biodistribution of [18F]AFE in rat hypothalamus at 90 min postinjection in vivo; format: ADME, organism-based; settings: 1.5 h; procedure, shortened: as §1
Rattus norvegicus [33] = test: Biodistribution of [18F]AFE in rat striatum at 120 min postinjection in vivo; format: ADME, organism-based; settings: 2 h; procedure, shortened: as §1
Rattus norvegicus [34] = test: Biodistribution of [18F]AFE in rat thalamus at 120 min postinjection in vivo; format: ADME, organism-based; settings: 2 h; procedure, shortened: as §1
Rattus norvegicus [35] = test: Biodistribution of [18F]AFE in rat cerebellum at 10 min postinjection in vivo; format: ADME, organism-based; procedure, shortened: as §1
Rattus norvegicus [36] = test: Biodistribution of [18F]-AFE in rat cerebellum at 30 min postinjection in vivo; format: ADME, organism-based; settings: 0.5 h; procedure, shortened: as §2
Rattus norvegicus [37] = test: Biodistribution of [18F]AFE in rat cerebellum at 60 min postinjection in vivo; format: ADME, organism-based; settings: 1 h; procedure, shortened: as §1
Rattus norvegicus [38] = test: Biodistribution of [18F]AFE in rat cerebellum at 90 min postinjection in vivo; format: ADME, organism-based; settings: 1.5 h; procedure, shortened: as §1
Rattus norvegicus [39] = test: Biodistribution of [18F]AFE in rat thalamus at 90 min postinjection in vivo; format: ADME, organism-based; settings: 1.5 h; procedure, shortened: as §1
Rattus norvegicus [40] = test: Biodistribution of [18F]AFE in rat hypothalamus at 60 min postinjection in vivo; format: ADME, organism-based; settings: 1 h; procedure, shortened: as §1

`CN(C)Cc1ccccc1Sc1ccc(CC[18F])cc1N` was tested, and the Biodistribution (Rattus norvegicus [1]) was 0.62 %ID/g, the Biodistribution (Rattus norvegicus [2]) was 0.32 %ID/g and the Biodistribution (Rattus norvegicus [3]) was 0.19 %ID/g. It also gave a Biodistribution (Rattus norvegicus [4]) of 0.08 %ID/g, a Biodistribution (Rattus norvegicus [5]) of 0.06 %ID/g and a Biodistribution (Rattus norvegicus [6]) of 0.02 %ID/g. The Biodistribution (Rattus norvegicus [7]) was 0.51 %ID/g, the Biodistribution (Rattus norvegicus [8]) was 0.33 %ID/g and the Biodistribution (Rattus norvegicus [9]) was 0.1 %ID/g. It also gave a Biodistribution (Rattus norvegicus [10]) of 0.58 %ID/g, a Biodistribution (Rattus norvegicus [11]) of 0.39 %ID/g and a Biodistribution (Rattus norvegicus [12]) of 0.27 %ID/g. It also gave a Specific binding (Rattus norvegicus [13]) of 0.61 %ID/g, a Specific binding (Rattus norvegicus [14]) of 1.06 %ID/g and a Specific binding (Rattus norvegicus [15]) of 0.65 %ID/g. For the same compound, the Specific binding (Rattus norvegicus [16]) was 1.21 %ID/g, the Specific binding (Rattus norvegicus [17]) was 0.48 %ID/g and the Biodistribution (Rattus norvegicus [18]) was 0.1 %ID/g. The Biodistribution (Rattus norvegicus [19]) was 0.25 %ID/g, the Biodistribution (Rattus norvegicus [20]) was 0.13 %ID/g and the Biodistribution (Rattus norvegicus [21]) was 0.07 %ID/g. The Biodistribution (Rattus norvegicus [22]) was 0.04 %ID/g, the Biodistribution (Rattus norvegicus [23]) was 0.21 %ID/g and the Biodistribution (Rattus norvegicus [24]) was 0.02 %ID/g. It also gave a Biodistribution (Rattus norvegicus [25]) of 0.38 %ID/g, a Biodistribution (Rattus norvegicus [26]) of 0.27 %ID/g and a Biodistribution (Rattus norvegicus [27]) of 0.17 %ID/g. It also gave a Biodistribution (Rattus norvegicus [28]) of 0.09 %ID/g, a Biodistribution (Rattus norvegicus [29]) of 0.07 %ID/g and a Biodistribution (Rattus norvegicus [30]) of 0.51 %ID/g. It also gave a Biodistribution (Rattus norvegicus [31]) of 0.41 %ID/g, a Biodistribution (Rattus norvegicus [32]) of 0.14 %ID/g and a Biodistribution (Rattus norvegicus [33]) of 0.08 %ID/g. It also gave a Biodistribution (Rattus norvegicus [34]) of 0.13 %ID/g, a Biodistribution (Rattus norvegicus [35]) of 0.28 %ID/g and a Biodistribution (Rattus norvegicus [36]) of 0.13 %ID/g. The Biodistribution (Rattus norvegicus [37]) was 0.06 %ID/g, the Biodistribution (Rattus norvegicus [38]) was 0.03 %ID/g and the Biodistribution (Rattus norvegicus [39]) was 0.17 %ID/g. For the same compound, the Biodistribution (Rattus norvegicus [40]) was 0.24 %ID/g.
